Compound activity as filed in PubChem.
STAT1 act = STAT1 signaling activation | NIH 3T3 STAT1-luciferase reporter, IFN-gamma, luminescence; 100% = IFN-gamma alone, no compound | activation (% of control), % at 5.5 µM | hit rate 2.6% among 200,000 | AID 932;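 active = activation above the screen-wide mean activation plus 3 SD, cut at about 130% in these data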
APP 5'UTR act = APP 5'UTR luciferase reporter activation; SH-SY5Y APP 5'UTR luciferase reporter, luminescence; zero percent = DMSO vehicle wells; activation, % at 2 µM; hit rate 1% among 190,000; AID 1276;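 active = activation above a set limit, based on mean plus 3 SD of controls, cut at about 140% in these data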
STAT1 inh = reduces IFN-gamma driven STAT1 reporter signal | NIH 3T3 STAT1-luciferase reporter, luminescence | inhibition, % at 5.5 µM | hit rate 0.35% among 200,000;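 active = inhibition above a set limit, the mean inhibition across all tested compounds plus 3 SD, cut at about 34% in these data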
NF-kB neuron act = NF-kB expression increase, human neuronal cells. NF-kB reporter expression; stronger effect = higher value. fold change at 12.5 µM. hit rate 1.6% among 190,000. AID 1239; in the data active = fold change above about 3.3
STAT3 act = increases IL-6 driven STAT3 reporter signal; U3A cells, IL-6 STAT3-luciferase reporter, luminescence; 100% = signal with IL-6 EC80 alone; activation (% of control), % at 5.6 µM; hit rate 0.91% among 190,000;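 active = activation above the screen-wide mean of compound activation plus 3 SD, cut at about 130% in these data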
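System – human U3A cells carrying STAT3-luciferase construct · Probe or stimulus – Interleukin-6, 33 ng/mL · Schedule – compound 1 h, then IL-6 6 h at 37 °C · Signal – luminescence from STAT3-driven luciferase reporter · Evaluation – percent of IL-6-only median luminescence · Benchmarks – IL-6-only high control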
STAT3 blocker = reduces IL-6 driven STAT3 reporter signal. U3A cells, IL-6 STAT3-luciferase reporter, luminescence; host cell line lacks STAT1. inhibition, % at 5.5 µM. AID 862. hit rate 0.89% among 190,000;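 active = inhibition above the mean inhibition across all screened compounds plus 3 SD, cut at about 44% in these data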
STAT1 activ conf = STAT1 activation, confirmation assay. shares compounds with STAT1 act. NIH 3T3 STAT1-luciferase reporter, IFN-gamma potentiation, luminescence; 100% = IFN-gamma EC80 alone, no compound. activation (% of control), % at 5.7 µM. hit rate 97% among 1,200. AID 1262;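 active = activation above a set limit carried over from the earlier primary STAT1 screen, cut at about 140% in these data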
NFkB act STAT1ct = NF-kappaB activation in STAT1 activator counter-screen; shares compounds with STAT1 act; hit rate 43% among 1,200; AID 1306; HEK293T NF-kB luciferase reporter, TNF-alpha stimulated, luminescence; 100% = TNF-alpha with vehicle only; activation (% of control), % at 5.7 µM;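 active = activation above the mean of solvent-only control wells plus 3 SD, set per campaign, cut at about 130% in these data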;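 also: TNF-alpha given at a submaximal dose yielding about 80% of full reporter signal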
STAT3 act 2 = counter-screen for STAT1 activators: human STAT3 activation | shares compounds with STAT1 act | U3A cells STAT3-luciferase reporter, IL-6, luminescence; cells lack STAT1; 100 = IL-6 alone, no compound effect | activation (% of control), % at 5.7 µM | hit rate 46% among 1,200 | AID 1316;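 active = activation above the solvent-only control well mean plus 3 SD, set per plate batch, cut at about 110% in these data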;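 also: higher means more STAT3 reporter activation so hits are non-selective activators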
Of the large screens only hits and unclear results are named; the others gave an inactive call (follow-up assays come after a bar, where shown). Sampled rows, rich in hits. Any-hit rate of the full collection: about 4.9%.

C/C(Cc1ccccc1)=N\NC(=O)C1CCCCC1	none
COc1ccc(C(=O)c2oc3ccc(OC)cc3c2N)cc1	STAT1 act 151, APP 5'UTR act 190, NF-kB neuron act 5.9 | STAT1 activ conf 139 | NFkB act STAT1ct 148 | STAT3 act 2 111
CNc1ccccc1C(=O)OCC(=O)c1ccccc1	none
COc1ccccc1/C=N\N=C(\N)c1ccccn1	STAT1 act 162 | STAT1 activ conf 190 | NFkB act STAT1ct inactive | STAT3 act 2 inactive
Clc1ccc(SCc2nc3ccccc3[nH]2)cc1	none
CCOC(=O)c1cnc2c(-c3ccccc3)cnn2c1C	STAT1 act 154, APP 5'UTR act 155, NF-kB neuron act 7.3 | STAT1 activ conf 198 | NFkB act STAT1ct 135 | STAT3 act 2 inactive
Cc1ccc2oc(-c3ccc(NC(=O)CC(C)C)cc3)nc2c1	STAT1 act 154 | STAT1 activ conf 212 | NFkB act STAT1ct inactive | STAT3 act 2 inactive
Cc1cc(C)n(-c2ccc(C(=O)Nc3nc4ccccc4s3)cc2)n1	STAT1 act 174, NF-kB neuron act 3.9 | STAT1 activ conf 225 | NFkB act STAT1ct 141 | STAT3 act 2 inactive
COc1ccccc1NC(=S)N/N=C/c1ccc(O)cc1	STAT1 act 159, NF-kB neuron act 4 | STAT1 activ conf 209 | NFkB act STAT1ct inactive | STAT3 act 2 inactive
C/C(=C\c1ccccc1)C(=O)NCCCn1ccnc1	none
CCCC(=O)Nc1nc(-c2ccc3c(c2)OCCO3)cs1	STAT1 act 158, APP 5'UTR act 141, NF-kB neuron act 4.5 | STAT1 activ conf 181 | NFkB act STAT1ct 143 | STAT3 act 2 inactive
Cc1ccccc1-c1nnc(NC(=O)c2cc3ccccc3oc2=O)s1	none
CCS(=O)(=O)N1Cc2ccccc2CC1C(=O)Nc1nc2ccccc2s1 (stereo not drawn)	STAT1 act 174, APP 5'UTR act 210 | STAT1 activ conf 230 | NFkB act STAT1ct inactive | STAT3 act 2 119
O=c1c2ccccc2nnn1CSc1ccccc1F	STAT1 act 160, APP 5'UTR act 152, NF-kB neuron act 4.7 | STAT1 activ conf 198 | NFkB act STAT1ct inactive | STAT3 act 2 inactive
CCc1ccc(NC(=O)c2ccc3nc(N)sc3c2)cc1	none
COCCNC(=O)C1CC(=O)N(c2ccc(OC)cc2)C1c1ccc(OC)cc1 (stereo not drawn)	none
Cc1[nH]n(-c2ccccc2)c(=O)c1/C=N/O	none
Cc1cc(C(=O)CSc2nc3ccccc3[nH]2)c(C)n1Cc1ccco1	STAT1 act 165, APP 5'UTR act 214 | STAT1 activ conf 209 | NFkB act STAT1ct inactive | STAT3 act 2 inactive
CCc1c(O)cc(=O)n(-c2ccccc2)c1-c1ccccc1	none
CC(=O)Nc1ccccc1C(=O)C(=O)Nc1ccc(C)c(C)c1	none
O=S(=O)(c1cccc2nonc12)N1CCCCCC1	none
Cc1c(-c2nc(N)nc(Nc3ccccc3F)n2)oc2ccccc12	STAT1 act 198, APP 5'UTR act 176, NF-kB neuron act 5.8 | STAT1 activ conf 232 | NFkB act STAT1ct 141 | STAT3 act 2 114
CSCC(=O)Nc1nc(-c2ccc3c(c2)OCCO3)cs1	STAT1 act 158, APP 5'UTR act 153, NF-kB neuron act 4.8 | STAT1 activ conf 189 | NFkB act STAT1ct 139 | STAT3 act 2 114
COc1ccccc1OCCN(C#N)c1nc(N(C)C)nc(N(C)C)n1	none
CC(C)=CC(=O)Nc1nnc(-c2ccccc2)s1	STAT1 act 162 | STAT1 activ conf 196 | NFkB act STAT1ct 135 | STAT3 act 2 inactive
CN(C)S(=O)(=O)c1ccc2nc(NC(=O)c3cccnc3)sc2c1	none
N#C/C(=C\c1ccc([N+](=O)[O-])o1)c1nc2ccccc2[nH]1	none
